5 compounds from ChEMBL document CHEMBL4371088, “Analysis of chain length, substitution patterns, and unsaturation of AM-404 derivatives as 20S proteasome stimulators” (Bioorg Med Chem Lett, 2019) can be followed below.

The nature of data set [1]: Solubility of the compound in DMSO. It counts as physicochemical.
A further data set concerns the target 20S proteasome. The data set is described as follows: Stimulation of human 20S proteasome using 11 amino acid FRET peptide as substrate measured every 2 mins over 1 hr by FRET assay. It counts as protein-complex assay. Put shortly: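 Purified human 20S core particle is incubated with an 11-residue reporter peptide carrying a FRET pair, with or without stimulator. The peptide hydrolysis rate is calculated and expressed as percent increase over the basal (unstimulated) rate. EC50 comes from concentration-response curves.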

Data set [2] deals with 20S proteasome (Homo sapiens) (UniProt P49721+P20618+P28074+P28062+P28065+P28072+P25786+P25787+P25788+P25789+P28066+P60900+O14818+Q8TAA3+P40306+A5LHX3+P49720+P28070+Q99436). The data set is described as follows: Stimulation of human 20S proteasome at EC50 using 11 amino acid FRET peptide as substrate measured every 2 mins over 1 hr by FRET assay relative to control. Format: protein-complex assay. Put shortly:
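Purified human 20S core particle incubated with an 11-residue reporter peptide carrying a FRET pair. Hydrolysis rate of the peptide is calculated with and without stimulator and expressed as percent increase over basal hydrolysis.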

Data set [3] deals with HEK-293T. Description: Cytotoxicity against HEK293T cells up to 50 uM after 16 hrs by Celltiter-Glo luminescence assay. To be noted: human. Format: cell-based. The method, boiled down: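 HEK-293T cells exposed for 16 hrs to varying concentrations of stimulator before toxicity was assessed.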
Data set [4] concerns HEK-293T. Description: Cytotoxicity against HEK293T cells at 25 to 50 uM after 24 hrs by LDH assay. To be noted: human.

The structures appear in SMILES notation.

Turning to `CCCCCCCC/C=C\CCCCC/C=C/C(=O)O`, the solubility result in data set [1] was “Insoluble”.

In general, EC50 refers to the midpoint of the concentration-response curve. In turn, `CCCCCCCC/C=C\CCCCCCCC(=O)Nc1ccc(O)cc1` registered a concentration for a half-maximal effect (EC50) on 20S proteasome of 35 µM. Besides, the Activity in data set [2] was 400%; in the data set on HEK-293T [3], “Non-Toxic”; with HEK-293T [4] it was “Non-Toxic”.

Regarding `CCCCCC/C=C\CCCCC/C=C/C(=O)O`, the solubility entry in data set [1] is given as “Insoluble”.

`CCCCCCCC/C=C\CCCCC/C=C/C(=O)Nc1ccc(O)cc1`: the concentration for a half-maximal effect (EC50) at 20S proteasome stood at 24 µM. Moreover, the Activity was 500% in data set [2], “Non-Toxic” in the data set on HEK-293T [3] and “Non-Toxic” with HEK-293T [4].

The compound `CCCCC/C=C\C/C=C\C/C=C\C/C=C\CCCC(=O)Nc1ccc(O)cc1` displayed an EC50 at 20S proteasome of 28 µM. Further, the Activity in data set [2] was 1000%; with HEK-293T [3], “Toxic”; with HEK-293T [4] it was “Non-Toxic”.
